In the library only some 1.3% were active in any assay of this set; here they are far more common.
Diaph inh CS: inhibits diaphorase or chemically oxidizes, flagging diaphorase assay artifacts. diaphorase resazurin-to-resorufin fluorescence, NADH, 16 min; bacterial (C. kluyveri) enzyme, not human. inhibition, % at 20 µM. 0.69% of 190,000 active;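 active = primary screen inhibition at 20 µM above a set limit, cut at about 50% in these data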;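 also: plate controls were DMSO with full reaction for no effect and wells lacking NADH for full effect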
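material = Clostridium kluyveri diaphorase enzyme | amount = 0.14 U/mL diaphorase, enzyme working solution | schedule = incubation 16 min, room temperature | detection = fluorescence of resorufin formed from resazurin, Ex 544/Em 590 nm | benchmarks = positive control minus NADH, DMSO neutral control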
G6PDH CS: counter-screen for G6PDH assay hits: L. mesenteroides G6PDH inhibition. AID 1020. 0.12% of 200,000 active. inhibition, % at 5 µM. Purified L. mesenteroides G6PDH, diaphorase/resazurin coupled fluorescence, 45 min; in the data active = inhibition above about 50%
Diaph act CS: activates diaphorase or chemically reduces, flagging diaphorase assay artifacts. Diaphorase/resazurin coupled assay, resorufin fluorescence, 16 min; hits give high values; 1 = vehicle wells, 0 = NADH-free wells. activation factor at 20 µM. 0.005% of 190,000 active. AID 1229;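 active = diaphorase activity raised at least twofold by the compound at 20 µM; inactive = activation factor below 2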
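Test system: Clostridium kluyveri diaphorase, purified enzyme. Buffer or medium: 50 mM HEPES pH 7.4 buffer plus MgCl2 and Tween 20. Also added: 0.114 mM NADH and 0.1 mM resazurin, final amounts. Dosing: compound 20 µM once, DMSO 1%. Schedule: 16 min enzyme reaction, ambient temperature. Detection: fluorescence of resorufin, 544 nm excitation, 590 nm emission.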
HKDC1 inhibitor: HKDC1 (human) hexokinase inhibition; AID 493160; recombinant HKDC1, G6PDH/diaphorase resazurin coupled fluorescence; inhibition, % at 20 µM; 0.16% of 340,000 active; Q2TB90;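 active = inhibition above about 35% when tested at 20 µM, limit read from the data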;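 also: plate controls were DMSO wells with enzyme for no effect and DMSO wells lacking enzyme for full effect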
Target sequence (Q2TB90 whole entry, looked up): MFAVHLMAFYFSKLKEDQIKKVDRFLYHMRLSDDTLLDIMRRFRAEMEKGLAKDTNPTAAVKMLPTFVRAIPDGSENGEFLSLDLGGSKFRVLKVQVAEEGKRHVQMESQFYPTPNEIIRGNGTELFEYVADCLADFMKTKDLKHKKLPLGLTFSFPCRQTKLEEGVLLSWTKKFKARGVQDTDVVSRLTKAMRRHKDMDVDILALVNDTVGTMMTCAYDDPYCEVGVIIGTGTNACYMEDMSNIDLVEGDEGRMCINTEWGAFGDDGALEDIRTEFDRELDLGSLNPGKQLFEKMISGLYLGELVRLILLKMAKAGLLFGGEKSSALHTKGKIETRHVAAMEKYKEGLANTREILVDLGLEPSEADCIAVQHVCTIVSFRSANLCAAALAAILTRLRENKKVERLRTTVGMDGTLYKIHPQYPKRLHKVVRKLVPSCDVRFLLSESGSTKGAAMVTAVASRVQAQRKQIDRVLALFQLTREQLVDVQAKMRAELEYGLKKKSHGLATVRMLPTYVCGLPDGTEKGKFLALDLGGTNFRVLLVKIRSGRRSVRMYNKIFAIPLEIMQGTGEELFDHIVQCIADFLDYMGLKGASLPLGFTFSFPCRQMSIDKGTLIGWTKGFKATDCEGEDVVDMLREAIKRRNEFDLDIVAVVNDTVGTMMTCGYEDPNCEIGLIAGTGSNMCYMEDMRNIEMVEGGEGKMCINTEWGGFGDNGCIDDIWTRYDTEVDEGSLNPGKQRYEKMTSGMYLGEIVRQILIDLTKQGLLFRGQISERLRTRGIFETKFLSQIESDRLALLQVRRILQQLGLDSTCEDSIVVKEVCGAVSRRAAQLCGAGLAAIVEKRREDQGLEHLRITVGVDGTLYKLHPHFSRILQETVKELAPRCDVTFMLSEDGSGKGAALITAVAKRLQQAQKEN
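Test system: recombinant HKDC1 (HK5) hexokinase enzyme, produced in-house / Doses: 20 µM test compound, 1% DMSO / Timing: 90 min, room temperature / Detection: G6PDH/diaphorase-coupled fluorescence, 1 mM NADP, 100 µM resazurin, 525/613 nm / Control set: DMSO wells with and without enzyme mix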
PfGluPho inh: PfG6PD (Plasmodium falciparum) enzyme inhibition | inhibition, % at 20 µM | PfGluPho enzyme, NADPH resazurin-diaphorase fluorescence | 0.78% of 350,000 active | AID 504690;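 active = inhibition reaching at least a set limit at 20 µM in the primary screen, cut at about 59% in these data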;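 also: 0% = DMSO wells with substrate and 100% = DMSO wells lacking glucose-6-phosphate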
HKDC1 act conf: HKDC1 (human) activation, single-dose confirmed; inhibition, % at 20 µM; shares compounds with HKDC1 inhibitor; 14% of 740 active; recombinant HKDC1, G6PDH/diaphorase resazurin fluorescence; hits give low values;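 active = inhibition at or below a set negative limit, negative inhibition meaning the enzyme was activated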
PfGluPho conf: PfG6PD inhibition, single-dose confirmed | shares compounds with PfGluPho inh | 34% of 2,400 active | inhibition, % at 20 µM | recombinant PfGluPho, NADPH-diaphorase-resazurin fluorescence;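 active = inhibition of at least 50% at 20 µM in any single replicate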;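 also: 0% = DMSO with substrate and 100% = DMSO lacking glucose-6-phosphate substrate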
Diaph ctr 10uM: inhibits diaphorase or oxidizes, flagging false PfG6PD hits | diaphorase-coupled resazurin reduction, fluorescence, NADPH 10 uM | AID 504862 | 39% of 820 active | shares compounds with PfGluPho inh | inhibition, % at 20 µM;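 active = average inhibition reaching 50% or more with the compound at 20 µM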;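 also: resorufin red fluorescence formed as diaphorase reduces resazurin using NADPH; 0% = DMSO with enzyme and 100% = DMSO without enzyme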
Diaph ctr 30uM: diaphorase inhibition or oxidation at 30 uM NADPH | shares compounds with PfGluPho inh | Diaphorase/resazurin coupled assay, resorufin fluorescence | inhibition, % at 20 µM | 29% of 820 active;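 active = inhibition averaging 50% or more, tested at 20 µM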;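 also: 0% = DMSO with enzyme and 100% = DMSO wells lacking diaphorase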
An asterisk follows results filed as active; · = not tested or not shown.

SMILES	Diaph inh CS	G6PDH CS	Diaph act CS	HKDC1 inhibitor	PfGluPho inh	PfGluPho conf	others
CC(=O)c1cccc(NC(=O)CSc2ccc(-c3ccco3)nn2)c1	·	·	·	16	16	·
O=c1nc(/C=C/c2cc([N+](=O)[O-])ccc2Cl)cc(C(F)(F)F)[nH]1	8	7	0.9	30	13	·	HKDC1 act conf=17
O=C(Nc1cc(S(=O)(=O)N2CCOCC2)ccc1Cl)C(=O)c1c(-c2ccccc2)cc2ccccn12	14	2	0.9	-1	10	·
O=C(Nc1ccc2nc(-c3ccco3)c(-c3ccco3)nc2c1)N1CCN(c2ccccn2)CC1	70*	24	0.3	57*	81*	20	HKDC1 act conf=-13
COc1ccc(N2C(=S)N(C(=O)c3ccccc3)C(=Nc3ccccc3)C2=Nc2ccccc2)cc1	·	·	·	-12	64*	31
O=C(NCc1ccccc1)C(=O)NCC1OCCCN1S(=O)(=O)c1cccs1 (centres undefined)	·	·	·	-7	4	·
O=C1C(O)=CC(=C(c2ccccc2)c2ccccc2)c2ccccc21	·	·	·	78*	117*	-25	HKDC1 act conf=18
NNC(=O)CN1C(c2ccccc2Br)=Nc2ccc(Br)cc2C1c1ccccc1 (centres undefined)	7	8	0.9	0	88*	60*	Diaph ctr 10uM=54*;Diaph ctr 30uM=34
O=C(NC1CC1)C(=O)c1c[nH]c2ccccc12	·	·	·	-3	3	·
C#CCOCCOCCOCCNc1nc(N2CCN(C(=O)CCCCCCCCCCNC(=O)Cn3cc(CCCCCN)nn3)CC2)nc(N2CCN(C(=O)CCCCCCCCCCNC(=O)[C@H](CO)n3cc(CCCCCN)nn3)CC2)n1	·	·	·	-7	62*	21
CC1=NOC(=O)/C1=C\c1ccc(-c2cccc(Cl)c2)o1	-6	3	1.1	38*	72*	11	HKDC1 act conf=3
O=C1C(Cl)=C(NCCc2ccccc2)C(=O)c2ccccc21	·	·	·	53*	97*	80*	HKDC1 act conf=59;Diaph ctr 10uM=2;Diaph ctr 30uM=-2
CCCOC(=O)C1=C(C)NC(=O)NC1c1cc2c(cc1Br)OCO2 (centres undefined)	·	·	·	3	-28	·
N=C1N(/N=C/c2ccccc2)C(=Nc2ccccc2)C(=S)N1c1ccccc1	16	8	0.8	-49	17	·	HKDC1 act conf=-32
CCN(CC)c1ccc(C=Nc2ccc(C)cc2C)c(O)c1	-14	20	1.1	5	16	·
O=C(Cc1ccccc1F)Nc1ccccc1-c1ccccc1	-3	-2	1	1	7	·
COc1ccc(N2C3=C(CC4=C2CCCC4=O)C(=O)CCC3)cc1	64*	29	0.4	33	97*	19	HKDC1 act conf=47
CCn1c(C)nc2cc(S(=O)(=O)Nc3ccc(C)cc3)ccc21	-2	6	1	13	-14	·
COc1ccc(NC(=S)NNC(=O)Cn2nc([N+](=O)[O-])cc2C)cc1	13	2	0.9	12	-20	·
Cc1ccccc1Nc1nc(N)nc(CSc2nnc3sc4ccccc4n23)n1	46	-5	0.5	36*	35	·	HKDC1 act conf=33
COC(=O)c1[nH]c2ccc(C)cc2c1NS(=O)(=O)c1ccc(F)cc1	-7	0	1.1	8	68*	24
COC(=O)CCC(=O)OC1(C)C(=O)C2=CN(C3CCCC3)C(c3ccc(OC)cc3)=CC2=C(Br)C1=O (centres undefined)	·	·	·	38*	70*	67*	HKDC1 act conf=12;Diaph ctr 10uM=56*;Diaph ctr 30uM=51*
COc1cc(N=c2ssnc2Cl)cc(OC)c1OC	20	-3	0.8	-100	83*	68*	HKDC1 act conf=-46*;Diaph ctr 10uM=-26;Diaph ctr 30uM=-22
CSC1=NSC2=NC(=O)/C(=C\c3coc4ccccc4c3=O)C(=N)N12	28	9	0.7	5	-24	·
CN(C)c1ccc2nc3ccc(=[N+](C)C)cc-3sc2c1	-22	1	1.2	36*	112*	84*	HKDC1 act conf=25;Diaph ctr 10uM=79*;Diaph ctr 30uM=78*
SMILES	Diaph inh CS	G6PDH CS	Diaph act CS	HKDC1 inhibitor	PfGluPho inh	PfGluPho conf	others
CC1(OC(=O)C2CCCC2)C(=O)C=C2C=C(c3ccsc3)N(CCc3c[nH]c4ccccc34)C=C2C1=O (centres undefined)	·	·	·	35*	78*	66*	HKDC1 act conf=6;Diaph ctr 10uM=5;Diaph ctr 30uM=8
CC(NC(=O)c1cc(Br)cs1)C1CCCO1 (centres undefined)	·	·	·	5	-14	·
NC1=CC(=O)C(=O)c2ccccc21	·	·	·	49*	71*	33	HKDC1 act conf=49
O=C(Nc1nc2c(s1)CCCC2)c1ccc(Br)s1	13	5	0.9	-7	68*	26
O=S(=O)(Nc1cc(Sc2ncn[nH]2)c(O)c2ccccc12)c1ccccc1	18	54*	0.8	55*	102*	98*	HKDC1 act conf=48;Diaph ctr 10uM=53*;Diaph ctr 30uM=46
CC1CCCC(C)N1C(=O)COC(=O)CSc1ccc([N+](=O)[O-])cc1 (centres undefined)	·	·	·	7	64*	1
COc1ccc(-c2n[nH]c(C(F)(F)F)c2-c2cc3ccccc3o2)c(O)c1	20	7	0.8	0	-5	·
CN(C)c1ccc(Cc2cc3c(O)ccc(O)c3cc(Cc3ccc(N(C)C)cc3)c2=O)cc1	·	·	·	60*	113*	84*	HKDC1 act conf=45;Diaph ctr 10uM=11;Diaph ctr 30uM=4
C=CS(=O)(=O)c1c2cc(OC)ccc2nc2ccc(OC)cc12	·	·	·	34	69*	20	HKDC1 act conf=4
COc1ccc2c(c1OC)C(=O)OC2N1C(=O)CC[C@H]1C(=O)NCC1CCCO1 (some centres undefined)	·	·	·	-5	1	·
OC(Cc1ccncc1)(c1ccccc1)c1ccccc1	·	·	·	-1	13	·
O=C(CN1CCCc2ccccc21)N/N=C/c1ccc(O)cc1O	19	-26	0.8	-43	-14	·	HKDC1 act conf=-34
COc1ccc(C(=O)Nc2sc(C)c(-c3ccccc3)c2C#N)cc1OC	16	0	0.8	1	67*	-10
CCOC(=O)/C(=N/Nc1ccccc1OC)N1CCCc2ccccc21	·	·	·	1	23	·
O=C1CCN(Cc2ccccc2)S(=O)(=O)c2ccccc21	·	·	·	-1	23	·
O=C(CN1CCCc2ccccc21)N/N=C/c1ccccc1	16	-9	0.8	-4	20	·
CC(=O)c1ccc(NC(=O)CSC(C)C)cc1	6	-2	0.9	-13	9	·
CSc1nc(N)nc2c1ncn2CC(=O)N[C@H](C)c1cccc2ccccc12	·	·	·	-55	-67	·	HKDC1 act conf=-74*
